Results from PMC9924909 (Brain, 2022).
Values joined by “and” are separate entries in the source; they are usually repeats but may differ in a detail not shown here. Identical values can stand only once. “Also recorded” adds a separate entry of the source.

What was measured:
[1] = system: mouse models of neurological GD; conditions: cited from earlier work
adults with GD3 [2] = experiment: Brain volumetric MRI, tensor-based morphometry; format: in vivo, human
In short: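 MRI of brain and brainstem (at least T1 and T2) at baseline, Week 26 and Week 52 on 1.5 or 3 T scanners, read centrally by a reviewer blinded to patient and time point. FreeSurfer parcellation. Tensor-based morphometry: symmetric log-demons registration of baseline/follow-up pairs with a cross-correlation metric. The Jacobian determinant integrated over each region gives the rate of volume change.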

[3] = Venglustat plasma pharmacokinetics, LEAP trial; format: in vivo, human; conditions: for plasma venglustat concentration, mean (SD): 10 patients (Patient 9 excluded); for plasma venglustat concentration, Patient 9: single patient with low exposure
In short: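 Plasma sampled on Day 1 pre-dose and at 1, 2, 4, 8 and 24 h. Further samples taken 2–4 h post-dose at Weeks 4, 26 and 52, and pre-dose at Weeks 12 and 39. Oral test compound 15 mg once daily. […] Values below LLOQ entered as 0.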

[4] = Venglustat CSF pharmacokinetics, LEAP trial; format: in vivo, human; conditions: for CSF venglustat concentration, mean (SD): 10 patients (Patient 9 excluded); for CSF venglustat concentration, Patient 9: single patient with low exposure
In short: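 CSF for drug levels collected pre-dose on Day 1 and 2–4 h post-dose at Weeks 4, 26 and 52 (reported as ~4 h), while on oral test compound 15 mg once daily. Concentrations summarised descriptively, with one patient excluded from summary statistics. Values below LLOQ entered as 0.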

[5] = system: monosialodihexosylganglioside; experiment: Monosialodihexosylganglioside in CSF; format: in vivo, human; conditions: Weeks 4, 26 and 52; measurable at baseline in eight of 11 patients
In short: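 Exploratory CSF biomarkers quantified in CSF taken by lumbar puncture at baseline and Weeks 1, 4, 26 and 52. Adults with GD3 received oral test compound 15 mg once daily plus maintenance IV enzyme replacement for 52 weeks.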

adults with GD3 [6] = experiment: Horizontal and vertical saccadic eye movements; format: in vivo, human; conditions: after 1 year; horizontal or vertical velocity and amplitude
In short: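 Horizontal and vertical saccades recorded non-invasively and assessed by a central reader. Eye-position and target traces were filtered to give eye velocity. Saccades were detected by velocity criteria, and amplitude, duration and peak velocity were derived. Patients took oral test compound 15 mg once daily on top of maintenance IV enzyme replacement for 1 year.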

glucosylceramide = experiment: Glucosylceramide concentration in plasma and CSF, LEAP trial; format: in vivo, human
In short: (§1)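 CSF collected by lumbar puncture at baseline and Weeks 1, 4, 26, 52; plasma at baseline and Weeks 1, 4, 12, 26, 39, 52. Dosing was oral test compound 15 mg once daily with maintenance IV enzyme replacement. LLOQ: glucosylceramide 0.1 μg/ml plasma, 2.0 ng/ml CSF; glucosylsphingosine 5.0 ng/ml plasma, 5 pg/ml CSF. Change from baseline summarised as median percentage with interquartile range and 95% CI.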

adults with GD3 [7] = experiment: Trail Making Test; format: in vivo, human
In short: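 Neurocognition measured with the Trail Making Test: Part A (timed visual search and psychomotor speed) and Part B (set-shifting, executive component). Trail B minus Trail A time was derived to remove graphomotor and visual-scanning variance. Baseline versus Week 52 under oral test compound 15 mg once daily plus maintenance IV enzyme replacement.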

plasma glucosylceramide = conditions: cited from earlier work
CYP3A = conditions: no reference given; cited from earlier work
glucosylsphingosine = experiment: Glucosylsphingosine concentration in plasma and CSF, LEAP trial; format: in vivo, human
In short: as §1

adults with GD3 [8] = experiment: Safety and tolerability, LEAP trial; format: in vivo, human; conditions: 1 year, 11 patients
In short: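 Open-label, single-arm study at six centres: 11 adults with GD3 took oral test compound 15 mg once daily with maintenance IV imiglucerase every 2 weeks (stable doses 38.5–125 U/kg). Safety and tolerability were assessed over 52 weeks. No pre-specified statistical testing.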

adults with GD3 [9] = experiment: Systemic manifestations of GD; format: in vivo, human
In short: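 Haemoglobin, platelet count, and liver and spleen volumes assessed per standard clinical practice over 1 year of daily oral test compound 15 mg plus maintenance IV enzyme replacement. Bone mineral density measured by DXA; bone marrow burden scored from lumbar spine and femur MRI. Lung function followed ATS standards: spirometry (FVC, FEV₁), total lung capacity and carbon monoxide diffusing capacity.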

[10] = system: glucosylceramide synthase; conditions: cited from earlier work
[11] = after 1 year, patient with low venglustat exposure
[12] = individual patients, baseline to Week 52
[13] = Week 4, ~4 h post-dose, 15 mg once daily
[14] = Week 26, ~4 h post-dose, 15 mg once daily
[15] = Week 52, ~4 h post-dose, 15 mg once daily
[16] = baseline to Week 52, 11 patients
[17] = venglustat in combination with imiglucerase

## CC(C)(NC(=O)O[C@@H]1CN2CCC1CC2)c1csc(-c2ccc(F)cc2)n1 [Venglustat]
[1]
  glycolipid accumulation in liver and brain: reduced accumulation of gluco-series glycolipids in the liver and brain
[1]; increased from 45 days
  median survival of treated mice: 60 days
[1]; treated mice
  increase in median survival: 30%
Adults with GD3 [2]; [11]
  ventricular volume increase, Patient 9: 9.6%
  whole brain volume reduction, Patient 9: 1.57%
Adults with GD3 [2]; after 1 year, patient with low-to-undetectable venglustat exposure, baseline 882 951 mm^3
  change in whole brain volume, Patient 9: −13894.8 mm^3
Adults with GD3 [2]; [12]
  MRI whole brain volume, Percentage change: −0.52% and 0.38% and 0.11% and −1.57% and −0.22% and −0.23% and 0.025% and 0.48% and 0.21%
Adults with GD3 [2]; vMRI Group A, Week 52
  regional brain volume change (mean atrophy ± SD), left cuneus: 37.2 ± 46.2
  regional brain volume change (mean atrophy ± SD), left entorhinal: 34.5 ± 32.1
  regional brain volume change (mean atrophy ± SD), left lingual: 50.1 ± 80.0
  regional brain volume change (mean atrophy ± SD), left pericalcarine: 18.5 ± 22.0
  regional brain volume change (mean atrophy ± SD), left putamen: 94.7 ± 78.7
  regional brain volume change (mean atrophy ± SD), right accumbens area: 12.9 ± 9.6
  regional brain volume change (mean atrophy ± SD), right amygdala: 60.8 ± 74.9
  regional brain volume change (mean atrophy ± SD), right postcentral: 91.7 ± 100.0
  regional brain volume change (mean atrophy ± SD), right putamen: 97.8 ± 100.8
  ventricle volume change (mean ± SD): −438 ± 696.9
[3]; 4 h post-dose plasma concentrations, 15 mg once daily
  accumulation in plasma after once-daily dosing versus Day 1: ~2 fold
[3]; Day 1, ~4 h post-dose, 15 mg once daily
  plasma venglustat concentration, mean (SD): 48 (17.5) ng/ml
[3]; [13]
  plasma venglustat concentration, mean (SD): 116 (48.1) ng/ml
[3]; Week 4
  plasma venglustat concentration, Patient 9: 102 ng/mL
[3]; [14]
  plasma venglustat concentration, mean (SD): 120 (40.1) ng/ml
[3]; Week 26
  plasma venglustat concentration, Patient 9: 53.3 ng/mL
[3]; [15]
  plasma venglustat concentration, mean (SD): 114 (65.8) ng/ml
[3]; Week 52
  plasma venglustat concentration, Patient 9: undetectable
[3]; human, plasma, po, 15 mg
  AUC(0-t): 851 ng·h/mL
  Cmax: 58.1 ng/mL
  Tmax: 2 h
[3]; mean plasma concentrations, Patient 9 excluded, 15 mg once daily
  steady state reached (plasma): ≤ 4 Week
[4]; [13]
  CSF venglustat concentration, mean (SD): 6.63 (2.42) ng/ml
[4]; Week 4
  CSF venglustat concentration, Patient 9: 3.05 ng/mL
[4]; [14]
  CSF venglustat concentration, mean (SD): 6.77 (1.96) ng/ml
[4]; Week 26
  CSF venglustat concentration, Patient 9: 1.77 ng/mL
[4]; [15]
  CSF venglustat concentration, mean (SD): 6.14 (3.44) ng/ml
[4]; Week 52
  CSF venglustat concentration, Patient 9: undetectable
[4]; mean CSF concentrations, Patient 9 excluded, 15 mg once daily
  steady state reached (CSF): ≤ 4 Week
[4]; venglustat detectable in CSF 4 h post dose over 1 year (excluding Patient 9)
  crossing of the blood–brain barrier: crossed the blood–brain barrier
[5]
  monosialodihexosylganglioside in CSF on treatment: undetectable in all CSF samples
Adults with GD3 [6]
  treatment effect on saccadic eye movements: no clear evidence of a treatment effect
glucosylceramide; [16]
  median glucosylceramide reduction in CSF: 81%
  median glucosylceramide reduction in plasma: 78%
glucosylceramide; [12]
  Glucosylceramide concentration, CSF, Change: −4.04 ng/ml and −4.95 ng/ml and −8.95 ng/ml and +1.64 ng/ml and −4.17 ng/ml and −4.7 ng/ml and −3.32 ng/ml and −3.53 ng/ml and −7.02 ng/ml and −13.3 ng/ml
  Glucosylceramide concentration, CSF, Percentage change: −80.2% and −83.2% and −80.6% and +37.1% and −80.7% and −82.5% and −47.4% and −77.9% and −76.9% and −87.5% and −93%
  Glucosylceramide concentration, Plasma, Change: −4.31 μg/ml and −5.49 μg/ml and −4.7 μg/ml and +1.14 μg/ml and −3.97 μg/ml and −2.24 μg/ml and −5.31 μg/ml and −4.19 μg/ml and −3.68 μg/ml and −6.69 μg/ml
  Glucosylceramide concentration, Plasma, Percentage change: −82.5% and −78.4% and −71.6% and +13.7% and −78.2% and −85.9% and −45.8% and −84% and −80.3% and −77% and −85.1%
Adults with GD3 [7]; baseline 54.4 (47.5) s
  time to complete TMT Trail A at Week 52, mean (SD): 53.5 (43.1) s
Adults with GD3 [7]; baseline 99.3 s
  time to complete Trail B minus Trail A at Week 52, mean: 61.7 s
Adults with GD3 [7]; baseline 153.6 (149.4)
  time to complete TMT Trail B at Week 52, mean (SD): 115.3 (76.8) seconds
Adults with GD3 [7]; baseline to Week 52
  patients with reduction in Trail B minus Trail A time: 7 of 11
Adults with GD3 [7]; baseline to Week 52, 95% CI: −21.0 to 19.4
  time to complete TMT Trail A, mean change: -0.8 s
Adults with GD3 [7]; baseline to Week 52, 95% CI: −88.1 to 13.0
  time to complete Trail B minus Trail A, mean change: -37.5 s
Adults with GD3 [7]; baseline to Week 52, 95% CI: −104.8 to 28.1
  time to complete TMT Trail B, mean change: -38.4 s
Adults with GD3 [7]; baseline to Week 52, marked reduction
  patients with reduction in TMT Trail B time: 8 of 11
Adults with GD3 [7]; baseline to Week 52, minor reduction
  patients with reduction in TMT Trail A time: 5 of 11
Plasma glucosylceramide; 15 mg once daily, Day 15, healthy volunteers
  mean plasma glucosylceramide reduction from baseline: 74.6%
Plasma glucosylceramide; once-daily dosing of up to 15 mg
  safety and tolerability in healthy volunteers: favourable safety and tolerability profile
Plasma glucosylceramide; pharmacokinetic-pharmacodynamic modelling after repeated dosing
  Emax (plasma glucosylceramide reduction): 80%
CYP3A
  metabolism by CYP3A: principally metabolized by the CYP3A cytochrome complex
glucosylsphingosine; [16]
  median glucosylsphingosine reduction in CSF: 70%
  median glucosylsphingosine reduction in plasma: 56%
glucosylsphingosine; [12]
  Glucosylsphingosine concentration, CSF, Change: −72 pg/ml and −23.2 pg/ml and −30.2 pg/ml and +75.8 pg/ml and −15.75 pg/ml and −53.5 pg/ml and −9.8 pg/ml and −14.3 pg/ml and −17.3 pg/ml and −32.7 pg/ml and −35.7 pg/ml
  Glucosylsphingosine concentration, CSF, Percentage change: −72% and −48% and −44.7% and +313.2% and −69.7% and −95.5% and −46% and −71.1% and −87.4% and −75.7% and −70.3%
  Glucosylsphingosine concentration, Plasma, Change: −3.2 ng/ml and −18.9 ng/ml and −33 ng/ml and +69 ng/ml and −3.79 ng/ml and −22.5 ng/ml and −6.28 ng/ml and −8.67 ng/ml and −8.07 ng/ml and −4.5 ng/ml and −31.3 ng/ml
  Glucosylsphingosine concentration, Plasma, Percentage change: −56.1% and −50.7% and −41.4% and +43.4% and −60.3% and −57.8% and −71.5% and −59.8% and −47.8% and −23.3% and −64%
Adults with GD3 [8]
  adverse event: acne: two events in two patients
  adverse event: back pain: nine events in five patients
  adverse event: diarrhoea: two events in two patients
  adverse event: headache: ten events in six patients
  adverse event: upper respiratory tract infection: two events in two patients
  adverse event: vomiting: two events in two patients
  severity of most adverse events: mild or moderate, transient
Adults with GD3 [8]; venglustat 15 mg once daily in combination with imiglucerase
  deaths and serious adverse events: no deaths, serious adverse events; also recorded: no deaths or serious adverse events
Adults with GD3 [8]; [17]
  discontinuation of study treatment: no patient discontinued
  patients with at least one adverse event: 11
Adults with GD3 [9]; after 1 year, seven patients with data
  lumbar spine bone mineral density category: five patients remained in the same bone density category
Adults with GD3 [9]; after 1 year, seven patients with detectable disease at baseline
  interstitial lung disease: four improved
Adults with GD3 [9]; during 1 year of treatment, 11 patients
  bone marrow burden scores: remained in the same severity category in 10 patients
Adults with GD3 [9]; throughout 1 year, reference range for healthy persons
  haemoglobin concentrations, platelet counts, spleen and liver volumes: remained in this range
[10]
  inhibition of glucosylceramide formation: potent and specific inhibitor
